Diaphorase act = compounds boosting diaphorase resazurin reduction – biochemical, uHTS, resorufin fluorescence, counter-screen for diaphorase-coupled primary assays, primary screen. Diaphorase/resazurin coupled assay, 16 min; stronger effect = higher value; 1 = vehicle wells, 0 = NADH-free wells. activation factor at 20 µM. actives 0.005% (n = 190,000). AID 1229, 2008;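 active = diaphorase activity raised at least twofold by the compound at 20 µM; inactive = activation factor below 2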
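Material: Clostridium kluyveri diaphorase, purified enzyme; Quantity: enzyme 0.07 U/mL final; Medium: HEPES pH 7.4 buffer with MgCl2 and Tween 20; Dosing: single compound dose of 20 µM, 1% DMSO final; Schedule: 16 min reaction at room temperature; Measured by: red resorufin fluorescence at 544/590 nm excitation/emission.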
Diaphorase inh = diaphorase inhibitors and chemical oxidizers, primary screen, counter-screen for diaphorase-coupled primary assays, biochemical, uHTS, resorufin fluorescence; diaphorase resazurin-to-resorufin fluorescence, NADH, 16 min; bacterial (C. kluyveri) enzyme, not human; inhibition, % at 20 µM; actives 0.69% (n = 190,000);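 active = primary screen inhibition at 20 µM above a set limit, cut at about 50% in these data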
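Test system: bacterial diaphorase enzyme (C. kluyveri); Quantity: 0.14 U/mL diaphorase, enzyme working solution; Times: reaction incubation of 16 min at room temperature; Measured by: fluorescence of resorufin formed from resazurin, Ex 544/Em 590 nm; Benchmarks: positive control minus NADH, DMSO neutral control.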
G6PDH CS = L. mesenteroides G6PDH inhibitors, counter-screen for G6PDH-coupled screening assays, biochemical, Leuconostoc mesenteroides enzyme | glucose-6-phosphate dehydrogenase [Leuconostoc mesenteroides] | Purified L. mesenteroides G6PDH, diaphorase/resazurin coupled fluorescence, 45 min | inhibition, % at 5 µM | actives 0.12% (n = 200,000) | AID 1020, 2008
L major viab = Leishmania major promastigote growth inhibition, primary screen; Leishmania major promastigotes, resazurin fluorescence viability; inhibition, % at 10 µM; actives 9% (n = 200,000); AID 1063, 2008;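 note: promastigotes grown with compound for 44 hours at 28 °C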
WT yeast gro inh = growth inhibition of WT strain, primary screen, mitochondrial fusion inhibitor project, WT and mutant strains, chemical genetic | actives 2.1% (n = 190,000) | AID 1362, 2008 | mitochondrial fusion phenotypic screen | inhibition, % at 10 µM; in the data active = inhibition above about 58%; tested in S. cerevisiae
Numbers stand for hits; . = inactive; / = no result given. This is a sample that favours compounds with a hit; in the whole collection about 11% have one here. Cut-off read from the data, not from the text of the source, unless noted: active = inhibition above about 50%; inactive = the rest.

SMILES	Diaphorase act	Diaphorase inh	G6PDH CS	L major viab	WT yeast gro inh
Cc1cc(N/N=C/c2cccc(Cl)c2)nc(NCc2ccccc2)n1	.	.	.	77	82
CCC(C)NC(=O)CN(c1cc(Cl)cc(Cl)c1)S(C)(=O)=O (configuration not stated)	.	.	.	.	.
O=C(NC(=S)Nc1cccc(Cl)c1N1CCCCC1)c1ccc2c(c1)OCCO2	.	.	.	97	.
Cc1cccc(NC(=O)C2(c3ccccc3)CC2(Cl)Cl)c1 (configuration not stated)	.	.	.	.	.
CCCCn1c(N)c(N(CC)C(=O)C(c2ccccc2)c2ccccc2)c(=O)[nH]c1=O	.	.	.	.	.
CCOC(=O)c1c(C)n(-c2ccc(OC)cc2)c2c(C/C(C)=N/O)c(Br)c(OC)c(O)c12	.	.	.	.	.
CC(C)c1ccccc1NC(=S)NC(C)c1ccccc1 (configuration not stated)	.	.	.	97	60
Cc1cc2c3c(c1)C1(C(=O)N3C(C)(C)CC2C)C(C#N)=C(N)OC2=C1C(=O)CC(C)(C)C2 (configuration not stated)	.	.	.	.	.
CCN(CC)C1CCCCC1NS(=O)(=O)c1ccc(Cl)cc1 (configuration not stated)	.	.	.	.	.
CCOc1ccc(OCCCCOc2ccccc2C(C)=O)cc1	.	.	.	.	.
CC(C)(C)N(Cc1ccccc1)C(=O)CSc1nnc(CNc2ccc(F)cc2)o1	.	.	.	100.0	.
O=C(N/N=C/c1ccccn1)c1cccc([N+](=O)[O-])c1	.	.	.	77	.
COc1cc(CN2CC(=O)N(c3ccc(C)c(C)c3)C2=S)cc(OC)c1OC	.	.	.	94	.
CN(C)c1ccc(N=C/C=C2\N(C)c3ccccc3C2(C)C)cc1	.	.	.	101	.
COc1ccc(-n2cc(C(=O)c3cc4ccccc4oc3=O)c(C(C)=O)n2)cc1	.	.	.	.	.
O=C(COC(=O)Cc1ccc(Br)cc1)NC12CC3CC(CC(C3)C1)C2	.	.	.	.	83.9
COc1ccc(S(=O)(=O)N2c3ccccc3OCC2C)cc1 (configuration not stated)	.	.	.	.	.
O=C(NC1CC1)C1CCN(C2CCN(C(=O)CC3=CCCCC3)CC2)CC1	.	.	.	75	.
Cc1ccc(OCC(O)CN2CCN(c3ccccc3)CC2)cc1 (configuration not stated)	.	.	.	.	.
COC(=O)c1c(C)[nH]c(C)c1-c1cccc([N+](=O)[O-])c1	.	.	.	.	.
Cc1[nH]c(=O)[nH]c(=O)c1S(=O)(=O)Nc1ccc(Oc2ccccc2)cc1	.	.	.	.	.
O=C(NCc1ccncc1)C(=O)NCC(c1ccco1)N1CCN(c2ccccc2F)CC1 (configuration not stated)	.	.	.	51.7	.
Cn1c(NC(=O)c2ccccc2NC(=O)C(C)(C)C)nc2ccccc21	.	.	.	77	.
CC(Sc1ccsc1[N+](=O)[O-])C(=O)NCCc1ccc(Cl)cc1 (configuration not stated)	.	.	.	.	.
COCCN1C=C(C(=O)OC)C(c2cc3c(cc2Br)OCO3)C(C(=O)OC)=C1	.	.	.	62	.
SMILES	Diaphorase act	Diaphorase inh	G6PDH CS	L major viab	WT yeast gro inh
Cc1cc(-c2n[nH]c(=S)n2/N=C/C(Cl)=C/c2ccccc2)n[nH]1	.	51	.	70	.
O=C(Nc1nc2c(F)cc(F)cc2s1)c1ccccn1	.	.	.	97.6	.
CCC(=O)NC(c1cccs1)c1ccc2cccnc2c1O (configuration not stated)	.	58.4	.	100.0	.
O=c1cc(CSc2ccc(S(=O)(=O)N3CCCCC3)cn2)nc2sccn12	.	.	.	.	.
Cc1oc(-c2cccc3ccccc23)nc1CN1CCN(c2ncnc3ccccc23)CC1	.	.	.	.	63
COC(=O)C1=C(N)c2c(F)cccc2C1(C#N)c1ccc(F)cc1 (configuration not stated)	.	.	.	51	.
CN1C(=O)c2ccc(NC(=S)NC(=O)C(C)(C)C)cc2C1=O	.	.	.	.	.
S=C(NCC1CCCO1)Nc1cccc2ccccc12 (configuration not stated)	.	.	.	.	.
O=C(NCCCN1CCOCC1)c1cc2c(s1)CCCC2	.	.	.	91	.
COCCCNC(=O)/C(C#N)=C/c1ccc(F)cc1	.	.	.	.	.
O=C(Cc1ccc(F)cc1)N1CCC(N2CCC(C(=O)N3CCOCC3)CC2)CC1	.	.	.	.	.
Cc1ccc(OCC(O)CNC(=O)c2ccccc2C(=O)O)cc1 (configuration not stated)	.	.	.	.	.
CCNc1nc(SC)nc(N(C#N)CC(=O)OC)n1	.	.	.	.	.
Oc1c(C=Nc2cccc3cccnc23)sc2ccccc12	.	.	.	99	.
CC(C)(C)C(=O)N1CCC(O)(CS(=O)(=O)Cc2ccccc2)CC1	.	.	.	.	.
CCN1C(=O)/C(=C2/Sc3ccccc3N2CC)S/C1=N\c1ncn[nH]1	/	/	.	.	.
O=C(c1ccc(Cl)c(S(=O)(=O)Nc2ccc(F)cc2)c1)N1CCN(c2ccccn2)CC1	.	.	.	.	.
COc1ccc2cc3cc(C(=O)NCc4cccs4)oc3nc2c1	.	.	.	.	.
CN(C)C(CNC(C(=O)Nc1ccc([N+](=O)[O-])cc1Br)c1ccccc1)c1ccccc1 (configuration not stated)	.	.	.	.	.
CN1CCN(CCOc2ccc(Cl)c(Cl)c2)CC1	.	.	.	98.3	.
CCOc1ccc(OCC)c(S(=O)(=O)NCCOC23CC4CC(CC(C4)C2)C3)c1	.	.	.	77.8	74.0
Cc1cccc(C)c1OC(=O)CCN1C(=O)C2C3C=CC(C4CC34)C2C1=O (configuration not stated)	.	.	.	.	.
CCC1CSC(Nc2ccc(C(=O)/C=C/c3cccc(C)c3)cc2)=N1 (configuration not stated)	.	.	.	.	.
COc1cc(Cl)c(C)cc1NC(=O)CCCn1c(=O)oc2ccccc21	.	.	.	52.6	.
CCc1cc(-c2n[nH]c(C)c2Oc2ccc(C(C)C)cc2)c(O)cc1O	.	.	.	.	86
O=C1CN(C(=O)COC(=O)c2ccccc2NC(=O)c2ccco2)c2ccccc2N1	.	.	.	.	.
CC(C)CC(=O)Nc1ccc2c3c(cccc13)CC2	.	.	.	.	.

Compound activity (PubChem)
